Experimental data collected from several papers.
Organism: Pseudomonas aeruginosa
Effect on: microbial growth

| Structure (SMILES) | assay | test system | conditions | MIC |
| --- | --- | --- | --- | --- |
| CC(C)Oc1c(NC(=O)c2ccc(NC(=O)[C@H](CC(N)=O)NC(=O)c3ccc(NC(=O)c4ccc([N+](=O)[O-])cc4)cc3)cc2)ccc(C(=O)Nc2ccc(C(=O)O)c(F)c2)c1O | – | PA14 | – | > 64 µg/mL |
| Cc1ccc(C)n1-c1ccc(-c2nnc(-c3ccc(Br)cc3)[nH]2)cc1 | broth dilution | ATCC10145 | 18 h | 125 µg/mL |
| CN(C)c1cc(NC(=O)CNC(C)(C)C)c(O)c2c1C[C@H]1C[C@H]3[C@H](N(C)C)C(O)=C(C(N)=O)C(=O)[C@@]3(O)C(O)=C1C2=O | broth dilution | ATCC27853 | – | 8 µg/mL |
| O=C1C[C@@H](c2ccc(O)cc2)Oc2cc(O)cc(O)c21 | broth dilution | PAO1 | – | 128 µg/mL |
| CC(C)Nc1nc(Cl)c2c(c1O)C(=O)C1=C(O)[C@]3(O)C(=O)C(C(N)=O)=C(O)[C@@H](N(C)C)[C@@H]3C[C@@H]1C2.Cl.Cl.Cl | broth dilution | ATCC27853 | – | > 32 µg/mL |
| COc1c(C)c(OC)c2c(c1C)OC(c1ccccc1)CC2=O (stereo not shown) | broth dilution | ATCC27853 | – | 5000 µg/mL |
| CCCCCCC/C=C/C(=O)N1C(=O)/C(=C(\O)C2CCNCC2)C(=O)C1CC(C)C (stereo not shown) | – | PA01 | – | 25 µg/mL |
| Cc1cccc(NCc2ccc(Oc3ccccn3)cc2)c1 | – | – | – | > 25 µg/mL |
| CC(C)Oc1c(NC(=O)c2ccc(NC(=O)[C@H](CC(N)=O)NC(=O)c3ccc(NC(=O)c4ccc([N+](=O)[O-])c(OC(C)C)c4O)cc3)cc2)ccc(C(=O)Nc2ccc(C(=O)O)cc2)c1O | – | PA14 | – | > 64 µg/mL |
| CN(C)[C@@H]1C(O)=C(C(N)=O)C(=O)[C@@]2(O)C(O)=C3C(=O)c4c(cc5ccc(CN6CCCCC6)cc5c4O)C[C@H]3C[C@@H]12 | broth dilution | ATCC27853 | – | 32 µg/mL |
| CCCC(=O)Oc1c(C)c(O)c(C(=O)/C=C/c2ccccc2)c(OC)c1C | broth dilution | ATCC27853 | – | 5000 µg/mL |
| CN(C)CC(C)(C)CNc1nc(Cl)c2c(c1O)C(=O)C1=C(O)[C@]3(O)C(=O)C(C(N)=O)=C(O)[C@@H](N(C)C)[C@@H]3C[C@@H]1C2.Cl | broth dilution | ATCC27853 | – | 32 µg/mL |
| O=C(Nc1ccc(F)c(Cl)c1)c1cc(Cl)ccc1O | broth dilution | ATCC27853 | – | > 64 µg/mL |
| CC(=O)NC1CN(Cc2ccc3cc4c(c(O)c3c2)C(=O)C2=C(O)[C@]3(O)C(=O)C(C(N)=O)=C(O)[C@@H](N(C)C)[C@@H]3C[C@@H]2C4)C1 | broth dilution | ATCC27853 | – | 32 µg/mL |
| Cc1c(CN(C)C(=O)/C=C/c2cnc3c(c2)CC(NC(=O)OC(C)(C)C)C(=O)N3)oc2ccccc12 (stereo not shown) | broth dilution | PA01 | – | > 32 µg/mL |
| O=c1[nH]cc(F)c(=O)[nH]1 | broth dilution | – | 24 h | 4 µg/mL |
| CC(C)C1NC(=O)C(C(=O)NC(C(=O)NC2C(=O)N3C2SC(C)(C)C3C(=O)O)c2ccccc2)=C1O (stereo not shown) | – | – | – | 50 µg/mL |
| O=C1NN=C(N=Cc2ccccc2)C1=NNn1c(-c2ccccc2)nc2ccccc2c1=O | broth dilution | – | 24 h | 114 µM |
| N=C(N)NN=Cc1ccc(OC/C=C\COc2ccc(C=NNC(=N)N)cc2)cc1 | – | PA14 | 16 h | ≤ 51 µg/mL |
| CC(C)Oc1c(N)ccc(C(=O)Nc2ccc(C(=O)N[C@@H](CC(N)=O)C(=O)Nc3ccc(C(=O)Nc4ccc(C(=O)Nc5ccc(C(=O)O)cc5)c(O)c4OC(C)C)cc3)cc2)c1O | – | PA14 | – | 32 µg/mL |
| O=c1cc(-c2ccccc2)oc2cc(O)c(O)c(O)c12 | broth dilution | PAO1 | – | 256 µg/mL |
| O=[N+]([O-])c1ccc(-c2nc3ccccc3n2Cc2ccccc2)cc1 | broth dilution | ATCC27853 | – | 128 µg/mL |
| CN(C)[C@@H]1C(O)=C(C(N)=O)C(=O)[C@@]2(O)C(O)=C3C(=O)c4c(cc5ccccc5c4O)C[C@H]3C[C@@H]12 | broth dilution | ATCC27853 | – | 32 µg/mL |
| CCCCC(=O)N1C(=O)/C(=C(/C)O)C(=O)C1CC(C)C (stereo not shown) | – | PA01 | – | > 200 µg/mL |
| O=C(CCc1cc(O)c(O)c(O)c1)NCCCCCCCC[P+](c1ccccc1)(c1ccccc1)c1ccccc1.[Br-] | broth dilution | ATCC27853 | 18 h | > 32 µg/mL |

| Structure (SMILES) | assay | test system | conditions | MIC |
| --- | --- | --- | --- | --- |
| CC1(C)SC2C(NC(=O)C(NC(=O)C3=C(O)C4(CC4)NC3=O)c3ccccc3)C(=O)N2C1C(=O)O (stereo not shown) | – | – | – | 25 µg/mL |
| CN(C)CCCNc1nc(Cl)c2c(c1O)C(=O)C1=C(O)[C@]3(O)C(=O)C(C(N)=O)=C(O)[C@@H](N(C)C)[C@@H]3C[C@@H]1C2.Cl | broth dilution | ATCC27853 | – | > 32 µg/mL |
| COc1c(C)c(OS(=O)(=O)c2ccc3ccccc3c2)c(C)c(OS(=O)(=O)c2ccc3ccccc3c2)c1C(=O)/C=C/c1ccccc1 | broth dilution | ATCC27853 | – | 5000 µg/mL |
| C[C@H]1COc2c(N3CCN(C)CC3)c(F)cc3c(=O)c(C(=O)O)cn1c23 | agar dilution | PAO1 | – | 4 µg/mL |
| Cc1cc(C#N)ccc1C(=O)Nc1ccc(C(=O)N[C@@H](CC(N)=O)C(=O)Nc2ccc(C(=O)Nc3ccc(C(=O)Nc4ccc(C(=O)O)cc4)c(O)c3OC(C)C)cc2)cc1 | – | PA14 | – | 8 µg/mL |
| O=C1NN=C(N=Cc2ccccc2O)C1=NNn1c(-c2ccccc2)nc2ccccc2c1=O | broth dilution | – | 24 h | 111 µM |
| CCCCCCC/C=C/C(=O)N1C(=O)/C(=C(\O)c2ccc(OCOCCOC)cc2)C(=O)C1CC(C)C (stereo not shown) | – | PA01 | – | > 200 µg/mL |
| Cn1cc(NC(=O)C(CC(N)=O)NC(=O)c2ccc(NC(=O)c3ccc(C#N)cc3)cc2)cc1-c1nc2ccc(C(=O)Nc3ccc(C(=O)O)cc3)c(O)c2[nH]1 (stereo not shown) | – | PA14 | – | > 64 µg/mL |
| Brc1cccc(NCc2ccc(Oc3ccccn3)cc2)c1 | – | – | – | > 50 µg/mL |
| O=[N+]([O-])c1ccc(-c2nc3cccc(O)c3[nH]2)o1 | broth dilution | ATCC27853 | – | > 64 µg/mL |
| CC(C)Oc1c(NC(=O)c2ccc(NC(=O)[C@H](CC(N)=O)NC(=O)c3ccc(C#Cc4ccc(C#N)cc4)cc3)cc2)ccc(C(=O)Nc2ccc(C(=O)O)cc2)c1O | – | PA14 | – | > 64 µg/mL |
| CCn1cc(C(=O)O)c(=O)c2cc(F)c(N3CCNCC3)cc21 | broth dilution | ATCC10145 | 18 h | > 5 µg/mL |
| CN(C)[C@@H]1C(O)=C(C(N)=O)C(=O)[C@@]2(O)C(O)=C3C(=O)c4c(O)c(NC(=O)CNC(C)(C)C)nc(F)c4C[C@H]3C[C@@H]12.Cl.Cl | broth dilution | ATCC27853 | – | > 32 µg/mL |
| Cc1cc(C)n(C(=O)c2ccc(-n3c(C)ccc3C)cc2)n1 | broth dilution | ATCC10145 | 18 h | 250 µg/mL |
| CC(=O)Nc1ccc(C(=O)Nc2ccc(C(=O)N[C@@H](CC(N)=O)C(=O)Nc3ccc(C(=O)Nc4ccc(C(=O)Nc5ccc(C(=O)O)cc5)c(O)c4OC(C)C)cc3)cc2)cc1 | – | PA14 | – | > 64 µg/mL |
| CC1=NN(CNc2ccc(Cl)cc2)C(=O)C1=NNn1c(-c2ccccc2)nc2ccccc2c1=O | broth dilution | – | 24 h | 51.5 µM |
| CC1NC(=O)C(C(=O)NC(C(=O)NC2C(=O)N3C2SC(C)(C)C3C(=O)O)c2ccccc2)=C1O (stereo not shown) | – | – | – | 50 µg/mL |
| c1ccc(NCc2ccc(Oc3ccccn3)cc2)cc1 | – | – | – | > 25 µg/mL |
| C/C(=C\c1ccc(C#N)cc1)C(=O)Nc1ccc(C(=O)N[C@@H](CC(N)=O)C(=O)Nc2ccc(C(=O)Nc3ccc(C(=O)Nc4ccc(C(=O)O)cc4)c(O)c3OC(C)C)cc2)cc1 | – | PA14 | – | 1 µg/mL |
| NC[C@H]1O[C@H](O[C@H]2[C@H](O)[C@@H](O[C@H]3O[C@H](CO)[C@@H](O)[C@H](N)[C@H]3O)[C@H](N)C[C@@H]2N)[C@H](N)C[C@@H]1O | broth dilution | – | – | 13 µM |
| Clc1ccc(Cn2c(-c3ccc(Cl)cc3)nc3ccccc32)cc1 | broth dilution | ATCC27853 | – | 256 µg/mL |
| O=C(CCCCCCCC[P+](c1ccccc1)(c1ccccc1)c1ccccc1)Nc1ccc(O)c(O)c1.[Br-] | broth dilution | ATCC27853 | 18 h | > 32 µg/mL |
| Cn1c(SCc2ccc(Cl)cc2)nnc1-c1cncc(C#Cc2ccccc2)c1 | – | – | – | ≥ 20 µg/mL |
| CN(C)[C@@H]1C(O)=C(C(N)=O)C(=O)[C@@]2(O)C(O)=C3C(=O)c4c(O)cccc4[C@@](C)(O)[C@H]3C[C@@H]12 | – | ATCC27853 | – | 8 µg/mL |
